Molecules are shown by their SMILES. The source made the active and inactive calls. The calls are words filed in the database; no cut-off is given here.

Data on nine compounds can be found in ChEMBL document CHEMBL3259723, “Membrane active vancomycin analogues: a strategy to combat bacterial resistance” (J Med Chem, 2014).

Test [1] concerns Staphylococcus aureus. The experiment in a line: Antibacterial activity against vancomycin-intermediate-resistant Staphylococcus aureus assessed as growth inhibition by broth microdilution method. The format is functional. In outline:
(§1)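 Broth microdilution per CLSI; compounds serially diluted in sterile water, added to bacteria at 10^5 CFU/mL (diluted from 6 h cultures). Incubated at 37 °C, OD600 read. Triplicate wells, experiment done at least twice. Mean OD plotted against concentration and fitted sigmoidally; MIC taken where OD matches the no-bacteria control.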
(In broth dilution the organism is exposed to a series of concentrations in liquid medium.)

Test [2] deals with Staphylococcus aureus. The experiment in a line: Antibacterial activity against methicillin-resistant Staphylococcus aureus ATCC 33591 assessed as growth inhibition by broth microdilution method. Type of test: functional. In outline: as §1
The test system of test [3] is Enterococcus faecium. The experiment in a line: Antibacterial activity against vancomycin-resistant VanA phenotype of Enterococcus faecium ATCC 51559 assessed as leakage of intracellular potassium ion at 10 uM measured for 10 mins by PBFI-AM dye-based spectrofluorometric analysis. Type of test: functional, organism-based. In short, it runs like this: (§2)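 Mid-log (6 h) cells washed twice and resuspended in 10 mM HEPES pH 7.2 with 0.5% glucose. Signal stabilized 60 s at RT, then 1 μM PBFI-AM added and a 2 min baseline recorded before compound.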

The subject of test [4] is Enterococcus faecium. The test is described as follows: Antibacterial activity against vancomycin-resistant VanA phenotype of Enterococcus faecium ATCC 51559 assessed as growth inhibition by broth microdilution method. The format is functional. In outline: as §1
Test [5] deals with Enterococcus faecium. The test is described as follows: Antibacterial activity against vancomycin-sensitive Enterococcus faecium ATCC 19634 assessed as growth inhibition by broth microdilution method. The format is functional. In outline: (§3)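 Broth microdilution per CLSI; compounds serially diluted in autoclaved water. Bacteria grown 6 h in suitable media, diluted to 10⁵ CFU/mL; compound added to bacterial suspension, incubated at 37 °C, OD600 read. Triplicate wells, experiment done at least twice; mean OD versus concentration sigmoidally fitted, MIC taken where OD equals no-bacteria control.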

Test [6] deals with Enterococcus faecium. The experiment in a line: Antibacterial activity against vancomycin-resistant VanA phenotype of Enterococcus faecium ATCC 51559 assessed as induction of cytoplasmic membrane permeabilization at 10 uM measured for 10 mins by propidium iodide uptake assay. The format is functional, organism-based. In outline: (§4)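 Mid-log (6 h) cells harvested at 4 °C, washed and resuspended in PBS pH 7.2. Compound added to cells with 10 μM propidium iodide. Fluorescence (ex 535/em 617 nm) monitored 10 min at RT; the rise in PI fluorescence taken as inner membrane permeabilization.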

Test [7] has as its system Staphylococcus aureus. The test is described as follows: Antibacterial activity against methicillin-resistant Staphylococcus aureus ATCC 33591 assessed as induction of membrane depolarization at 10 uM measured for 10 mins by DiSC3(5) dye-based spectrofluorometric analysis. The format is functional, organism-based. In outline:
(§5)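 Membrane potential assay with DiSC3(5): dye added to cells until maximal uptake, seen as a fluorescence minimum (about 10 min). Compounds then added and depolarization followed as the fluorescence increase over a further 10 min.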

Test [8] deals with Staphylococcus aureus. The experiment in a line: Antibacterial activity against methicillin-resistant Staphylococcus aureus ATCC 33591 assessed as induction of cytoplasmic membrane permeabilization at 10 uM measured for 10 mins by propidium iodide uptake assay. The format is functional, organism-based. In short, it runs like this: as §4
Test [9] relates to Enterococcus faecium. The experiment in a line: Antibacterial activity against vancomycin-resistant VanA phenotype of Enterococcus faecium ATCC 51559 assessed as induction of membrane depolarization at 10 uM measured for 10 mins by DiSC3(5) dye-based spectrofluorometric analysis. The format is functional, organism-based. In outline:
as §5

Test [10] concerns Staphylococcus aureus. The test is described as follows: Antibacterial activity against methicillin-sensitive Staphylococcus aureus MTCC 737 assessed as growth inhibition by broth microdilution method. The format is functional. In short, it runs like this:
as §3

Test [11] deals with Staphylococcus aureus. The experiment in a line: Antibacterial activity against methicillin-resistant Staphylococcus aureus ATCC 33591 assessed as leakage of intracellular potassium ion at 10 uM measured for 10 mins by PBFI-AM dye-based spectrofluorometric analysis relative to control. The format is functional. In outline:
as §2

Test [12] concerns Enterococcus faecium. The experiment in a line: Antibacterial activity against vancomycin-resistant VanA phenotype of Enterococcus faecium ATCC 51559 assessed as induction of membrane depolarization measured at < 3 mins by DiSC3(5) dye-based spectrofluorometric analysis. The format is functional, organism-based. In outline: as §5
In test [13] the test system is Staphylococcus aureus. The test is described as follows: Antibacterial activity against methicillin-resistant Staphylococcus aureus ATCC 33591 assessed as induction of cytoplasmic membrane permeabilization measured within 5 mins by propidium iodide uptake assay. The format is functional, organism-based. In short, it runs like this:
as §4

Test [14] deals with Staphylococcus aureus. The experiment in a line: Antibacterial activity against methicillin-resistant Staphylococcus aureus ATCC 33591 assessed as induction of membrane depolarization measured at < 3 mins by DiSC3(5) dye-based spectrofluorometric analysis. Type of test: functional, organism-based. In outline: as §5

As a reminder, the MIC is the least concentration at which growth counts as inhibited. Regarding `CC[N+](C)(C)CCCNC(=O)[C@H]1NC(=O)[C@H]2NC(=O)[C@H](NC(=O)[C@@H]3NC(=O)[C@H](CC(N)=O)NC(=O)[C@H](NC(=O)[C@@H](CC(C)C)NC)[C@H](O)c4ccc(c(Cl)c4)Oc4cc3cc(c4O[C@@H]3O[C@H](CO)[C@@H](O)[C@H](O)[C@H]3O[C@H]3C[C@](C)(N)[C@H](O)[C@H](C)O3)Oc3ccc(cc3Cl)[C@H]2O)c2ccc(O)c(c2)-c2c(O)cc(O)cc21`, the MIC in the test with Staphylococcus aureus [1] was 1.3 µM; with Staphylococcus aureus [2] it was 2.42 µM; in the test on Enterococcus faecium [4] it was more than 100 µM; with Enterococcus faecium [5] it was 0.45 µM; in the test on Staphylococcus aureus [10] it was 0.39 µM. Besides, the outcome with Enterococcus faecium [3], in the test on Enterococcus faecium [6], with Staphylococcus aureus [7], with Staphylococcus aureus [8] and in the test on Enterococcus faecium [9] was inactive.

As to `CCCCCCCCCCCCCCCCCC[N+](C)(C)CCCNC(=O)[C@H]1NC(=O)[C@H]2NC(=O)[C@H](NC(=O)[C@@H]3NC(=O)[C@H](CC(N)=O)NC(=O)[C@H](NC(=O)[C@@H](CC(C)C)NC)[C@H](O)c4ccc(c(Cl)c4)Oc4cc3cc(c4O[C@@H]3O[C@H](CO)[C@@H](O)[C@H](O)[C@H]3O[C@H]3C[C@](C)(N)[C@H](O)[C@H](C)O3)Oc3ccc(cc3Cl)[C@H]2O)c2ccc(O)c(c2)-c2c(O)cc(O)cc21.O=C([O-])C(F)(F)F`, the results for the minimum inhibitory concentration (MIC) in the test with Staphylococcus aureus [1], in the test with Enterococcus faecium [4] and in the test on Staphylococcus aureus [10] were 0.92 µM, 1.9 µM and 5.03 µM, respectively. In addition, the outcome with Enterococcus faecium [3] and in the test on Enterococcus faecium [6] was Active. The Activity in the test with Staphylococcus aureus [11] is 99%; with Enterococcus faecium [12] it was “Dose-dependent effect”; in the test on Staphylococcus aureus [13] it was “Dose-dependent effect”; with Staphylococcus aureus [14], “Dose-dependent effect”.

For the compound `CCCC[N+](C)(C)CCCNC(=O)[C@H]1NC(=O)[C@H]2NC(=O)[C@H](NC(=O)[C@@H]3NC(=O)[C@H](CC(N)=O)NC(=O)[C@H](NC(=O)[C@@H](CC(C)C)NC)[C@H](O)c4ccc(c(Cl)c4)Oc4cc3cc(c4O[C@@H]3O[C@H](CO)[C@@H](O)[C@H](O)[C@H]3O[C@H]3C[C@](C)(N)[C@H](O)[C@H](C)O3)Oc3ccc(cc3Cl)[C@H]2O)c2ccc(O)c(c2)-c2c(O)cc(O)cc21`, the MIC in the test with Staphylococcus aureus [1] is 1.14 µM; with Staphylococcus aureus [2] it was 0.6 µM; in the test with Enterococcus faecium [4], more than 100 µM; in the test with Enterococcus faecium [5] it was 0.31 µM; in the test with Staphylococcus aureus [10] it was 0.37 µM. Besides, the result with Enterococcus faecium [3], in the test on Enterococcus faecium [6], with Staphylococcus aureus [7], in the test with Staphylococcus aureus [8] and in the test on Enterococcus faecium [9] was inactive.

The term MIC90 denotes an inhibitory concentration at the 90% level, which refers to growth in some studies and to a panel of isolates in others. For `CCCCCCCCCCNCCN[C@@]1(C)C[C@H](O[C@H]2[C@H](Oc3c4cc5cc3Oc3ccc(cc3Cl)[C@@H](O)[C@@H](NC(=O)[C@@H](CC(C)C)NC)C(=O)N[C@@H](CC(N)=O)C(=O)N[C@H]5C(=O)N[C@H]3C(=O)N[C@H](C(=O)N[C@H](C(=O)O)c5cc(O)c(CNCP(=O)(O)O)c(O)c5-c5cc3ccc5O)[C@H](O)c3ccc(c(Cl)c3)O4)O[C@H](CO)[C@@H](O)[C@@H]2O)O[C@@H](C)[C@H]1O` [TELAVANCIN], the MIC90 in the test on Staphylococcus aureus [2] was 0.3 µM; in the test on Enterococcus faecium [4] it was 4 µM; in the test with Enterococcus faecium [5] it was 0.15 µM; in the test with Staphylococcus aureus [10] it was 0.3 µM.

In the case of `CCCCCCCCCCCCCC[N+](C)(C)CCCNC(C)=O`, the outcome in the test on Enterococcus faecium [3], with Enterococcus faecium [6] and with Enterococcus faecium [9] was inactive.

Consider `CN[C@H]1C(=O)N[C@@H]2Cc3ccc(cc3)Oc3cc4cc(c3O[C@@H]3O[C@H](C(=O)O)[C@@H](O)[C@H](O)[C@H]3NC(=O)CCCCCCCCC(C)C)Oc3ccc(cc3Cl)[C@@H](O)[C@@H]3NC(=O)[C@H](NC(=O)[C@@H]4NC(=O)[C@@H](NC2=O)c2cc(cc(O)c2Cl)Oc2cc1ccc2O)c1ccc(O)c(c1)-c1c(O[C@H]2O[C@H](CO)[C@@H](O)[C@H](O)[C@@H]2O)cc(O)cc1[C@@H](C(=O)NCCCN(C)C)NC3=O` [DALBAVANCIN], for which the MIC90 in the test with Staphylococcus aureus [2] was 0.04 µM; in the test with Enterococcus faecium [4], more than 18 µM; with Enterococcus faecium [5], 0.08 µM; with Staphylococcus aureus [10], 0.04 µM.

For the compound `CCCCCCCCCC[N+](C)(C)CCCNC(=O)[C@H]1NC(=O)[C@H]2NC(=O)[C@H](NC(=O)[C@@H]3NC(=O)[C@H](CC(N)=O)NC(=O)[C@H](NC(=O)[C@@H](CC(C)C)NC)[C@H](O)c4ccc(c(Cl)c4)Oc4cc3cc(c4O[C@@H]3O[C@H](CO)[C@@H](O)[C@H](O)[C@H]3O[C@H]3C[C@](C)(N)[C@H](O)[C@H](C)O3)Oc3ccc(cc3Cl)[C@H]2O)c2ccc(O)c(c2)-c2c(O)cc(O)cc21`, the MIC came out at 0.3 µM with Staphylococcus aureus [1]; 0.31 µM with Staphylococcus aureus [2]; 3 µM in the test on Enterococcus faecium [4]; 0.2 µM with Enterococcus faecium [5]; 0.31 µM with Staphylococcus aureus [10]. Besides, the result in the test with Enterococcus faecium [3], with Staphylococcus aureus [11] and with Enterococcus faecium [6] was Active. Moreover, the Activity entry in the test on Enterococcus faecium [12], in the test on Staphylococcus aureus [13] and with Staphylococcus aureus [14] was “Dose-dependent effect” throughout.

Regarding `CN[C@H](CC(C)C)C(=O)N[C@H]1C(=O)N[C@@H](CC(N)=O)C(=O)N[C@H]2C(=O)N[C@H]3C(=O)N[C@H](C(=O)N[C@H](C(=O)NCCCN(C)C)c4cc(O)cc(O)c4-c4cc3ccc4O)[C@H](O)c3ccc(c(Cl)c3)Oc3cc2cc(c3O[C@@H]2O[C@H](CO)[C@@H](O)[C@H](O)[C@H]2O[C@H]2C[C@](C)(N)[C@H](O)[C@H](C)O2)Oc2ccc(cc2Cl)[C@H]1O`, the MIC is 1.47 µM with Staphylococcus aureus [1]; 0.61 µM in the test on Staphylococcus aureus [2]; more than 100 µM with Enterococcus faecium [4]; 0.63 µM in the test with Enterococcus faecium [5]; 0.62 µM in the test on Staphylococcus aureus [10]. Moreover, the outcome in the test with Enterococcus faecium [3], in the test with Enterococcus faecium [6], in the test on Staphylococcus aureus [7], with Staphylococcus aureus [8] and with Enterococcus faecium [9] was inactive.

Consider `CCCCCCCCCCCCCCNCCCNC(=O)[C@H]1NC(=O)[C@H]2NC(=O)[C@H](NC(=O)[C@@H]3NC(=O)[C@H](CC(N)=O)NC(=O)[C@H](NC(=O)[C@@H](CC(C)C)NC)[C@H](O)c4ccc(c(Cl)c4)Oc4cc3cc(c4O[C@@H]3O[C@H](CO)[C@@H](O)[C@H](O)[C@H]3O[C@H]3C[C@](C)(N)[C@H](O)[C@H](C)O3)Oc3ccc(cc3Cl)[C@H]2O)c2ccc(O)c(c2)-c2c(O)cc(O)cc21`, for which the MIC in the test with Staphylococcus aureus [1] is 1 µM; in the test on Staphylococcus aureus [2], 0.61 µM; in the test with Enterococcus faecium [4] it was 5 µM; with Enterococcus faecium [5] it was 0.4 µM; with Staphylococcus aureus [10], 0.55 µM. The result in the test on Enterococcus faecium [3], with Enterococcus faecium [6] and in the test on Enterococcus faecium [9] was inactive.
